# Experimental data of several laboratories.
# Protocols differ between the studies behind these lines.
# Target: SRSF protein kinase 1 (SRPK1, Homo sapiens, UniProt Q96SB4)
Compound,effect on,method,tested at,remaining binding [%]
COc1cnc(Nc2cccc(S(N)(=O)=O)c2)nc1N1CCN(c2ccccc2)CC1,binding,competition with immobilised ligand,1 µM,65
CN(C)C(=O)Cn1cc(-c2nc(C3(c4ccc(-c5cnc(N)nc5)cc4)CC3)no2)cn1,cell-free assay,competition with immobilised ligand,1 µM,93
F[C@@H]1CCN(c2nccc(-c3cnn4ncccc34)n2)C1,binding,,1 µM,100
O=C(NCCCN1CCOCC1)c1ccc(Nc2nccc(-c3cc4ccccc4s3)n2)cc1,binding,competition with immobilised ligand,1 µM,100
Nc1ncc2c(n1)-c1c([nH]c3ccc(C#CC4CC4)cc13)CCCC2,binding,competition with immobilised ligand,1 µM,87
CN(C)C(=O)Cn1cc(-c2nc([C@@](C)(c3ccc(-c4cnc(N)nc4)cc3)C3CC3)no2)cn1,cell-free assay,competition with immobilised ligand,1 µM,100
COc1cnc(Nc2cccc(S(N)(=O)=O)c2)nc1N1CCN(c2ccccc2)C(=O)C1,binding,competition with immobilised ligand,1 µM,100
CN(CCCC(F)(F)F)c1nccc(-c2cnn3ncccc23)n1,binding,,1 µM,100
O=C(c1ccc(Nc2nccc(-c3cc4ccccc4s3)n2)cc1)N1CCC(N2CCCC2)CC1,binding,competition with immobilised ligand,1 µM,86
O=C(Nc1cccnn1)N1CC(C/C=C/c2cncc(Oc3ccc(C(F)(F)F)cn3)n2)C1,cell-free assay,competition with immobilised ligand,1 µM,82
CN(C)c1ncc(F)c(-c2cnn3ncccc23)n1,binding,,1 µM,95
CNCc1ccccc1-c1csc([C@H](C)Nc2nc(C)nc3cc(OC)c(OC)cc23)c1,cell-free assay,competition with immobilised ligand,1 µM,100
N[C@@H]1CCN(c2nccc(-c3cnn4ncccc34)n2)C1,binding,,1 µM,92
N#Cc1ccc(Nc2ccc3[nH]c(=O)[nH]c3c2)c(Cl)c1,cell-free assay,competition with immobilised ligand,1 µM,95
Cc1cnc(Nc2ccc(C(=O)N3CCC(N4CCCC4)CC3)cc2)nc1-c1cc2ccccc2s1,binding,competition with immobilised ligand,1 µM,100
CN(C)c1nccc(-c2cnn3ncccc23)n1,binding,,1 µM,100
c1cncc(-c2cccc(Nc3nccc(NC4CCCCC4)n3)c2)c1,binding,competition with immobilised ligand,10 µM,30
CN(c1nccc(-c2cnn3ncccc23)n1)C1CC1,binding,,1 µM,88
O=C(NCC1CCOCC1)c1n[nH]cc1NC(=O)c1c(F)cccc1F,binding,competition with immobilised ligand,1 µM,68
CCOCCn1cc(C(=O)Nc2ccc(-n3nc(-c4cccnc4)cc3C(F)(F)F)cn2)ccc1=O,cell-free assay,competition with immobilised ligand,1 µM,98
COc1ncc2cc3ccccc3nc2c1C#N,cell-free assay,competition with immobilised ligand,5 µM,96
